≈ marks a conversion by molar mass, not a printed value. Calls of active or inactive are those of the source. The rule behind the calls is not given here.
Columns and labels:
Bacillus subtilis [1] = experiment: Antibacterial activity against Bacillus subtilis MTCC 121 at 20 ug/ml after 24 hrs by disk diffusion method; assay type: functional; details: MTCC 121, 24 h, read-out: IZ
Pseudomonas aeruginosa [2] = experiment: Antibacterial activity against Pseudomonas aeruginosa MTCC 2453 at 20 ug/ml after 24 hrs by disk diffusion method; assay type: functional; details: MTCC 2453, 24 h, read-out: IZ
Staphylococcus [3] = experiment: Antibacterial activity against Staphylococcus MLS-16 MTCC 2940 after 24 hrs by agar dilution method; assay type: functional; details: MLS-16 MTCC 2940, 24 h
Staphylococcus [4] = experiment: Antibacterial activity against Staphylococcus MLS-16 MTCC 2940 at 20 ug/ml after 24 hrs by disk diffusion method; assay type: functional; details: MLS-16 MTCC 2940, 24 h, read-out: IZ
Micrococcus luteus [5] = experiment: Antibacterial activity against Micrococcus luteus MTCC 2470 after 24 hrs by agar dilution method; assay type: functional; details: MTCC 2470, 24 h
Bacillus subtilis [6] = experiment: Antibacterial activity against Bacillus subtilis MTCC 121 after 24 hrs by agar dilution method; assay type: functional; details: MTCC 121, 24 h
Escherichia coli = experiment: Antibacterial activity against Escherichia coli MTCC 739 at 80 ug/ml after 24 hrs by agar dilution method; assay type: functional, organism-based
Candida albicans [7] = experiment: Antifungal activity against Candida albicans MTCC 3017 after 48 hrs by agar dilution method; assay type: functional; details: MTCC 3017, 48 h
Outline: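 Same disk/dilution format as the antibacterial assay, on potato dextrose agar (39 g/L). Compounds were from DMSO stock, loaded at 1 to 80 per disk, in triplicate. Plates were incubated at 28 ± 2 °C for 48 h. MIC was the lowest amount that arrested growth. Equivalent DMSO served as solvent control.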

Pseudomonas aeruginosa [8] = experiment: Antibacterial activity against Pseudomonas aeruginosa MTCC 2453 after 24 hrs by agar dilution method; assay type: functional; details: MTCC 2453, 24 h
Micrococcus luteus [9] = experiment: Antibacterial activity against Micrococcus luteus MTCC 2470 at 20 ug/ml after 24 hrs by disk diffusion method; assay type: functional; details: MTCC 2470, 24 h, read-out: IZ
[10] = system: Mycobacterium tuberculosis; experiment: Antibacterial activity against Mycobacterium tuberculosis H37Rv at 32 ug/ml […] by agar dilution method; assay type: functional, organism-based
Raoultella planticola = experiment: Antibacterial activity against Klebsiella planticola MTCC 530 at 80 ug/ml after 24 hrs by agar dilution method; assay type: functional, organism-based
Staphylococcus aureus [11] = experiment: Antibacterial activity against Staphylococcus aureus MTCC 96 at 20 ug/ml after 24 hrs by disk diffusion method; assay type: functional; details: MTCC 96, 24 h, read-out: IZ
Staphylococcus aureus [12] = experiment: Antibacterial activity against Staphylococcus aureus MTCC 96 after 24 hrs by agar dilution method; assay type: functional; details: MTCC 96, 24 h
Candida albicans [13] = experiment: Antifungal activity against Candida albicans MTCC 3017 at 20 ug/ml after 24 hrs by disk diffusion method; assay type: functional; details: MTCC 3017, 24 h, read-out: IZ
Pseudomonas aeruginosa [14] = experiment: Antibacterial activity against Pseudomonas aeruginosa MTCC 2453 at 80 ug/ml after 24 hrs by agar dilution method; assay type: functional, organism-based
Micrococcus luteus [15] = experiment: Antibacterial activity against Micrococcus luteus MTCC 2470 at 80 ug/ml after 24 hrs by agar dilution method; assay type: functional, organism-based

SMILES | zone of inhibition at 20 µg/mL (Bacillus subtilis [1]) [mm] | zone of inhibition at 20 µg/mL (Pseudomonas aeruginosa [2]) [mm] | MIC (Staphylococcus [3]) [µg/mL] | zone of inhibition at 20 µg/mL (Staphylococcus [4]) [mm] | MIC (Micrococcus luteus [5]) [µg/mL] | MIC (Bacillus subtilis [6]) [µg/mL] | Activity (Escherichia coli) | MIC (Candida albicans [7]) [µg/mL] | MIC (Pseudomonas aeruginosa [8]) [µg/mL] | zone of inhibition at 20 µg/mL (Micrococcus luteus [9]) [mm] | Activity [10] | Activity (Raoultella planticola) | zone of inhibition at 20 µg/mL (Staphylococcus aureus [11]) [mm] | MIC (Staphylococcus aureus [12]) [µg/mL] | zone of inhibition at 20 µg/mL (Candida albicans [13]) [mm] | Activity (Pseudomonas aeruginosa [14]) | Activity (Micrococcus luteus [15])
O=C1O[C@@H](CNS(=O)(=O)c2ccc(F)cc2)CN1c1ccc(N2CCSCC2)c(F)c1 | 23 | 17 | 10 (≈ 21.3 µM) | 17 | 10 (≈ 21.3 µM) | 8 (≈ 17 µM) | inactive | 10 (≈ 21.3 µM) | 10 (≈ 21.3 µM) | 14 | inactive | inactive | 18 | 10 (≈ 21.3 µM) | 16 |  | 
CC(C)(C)OC(=O)N1CCN(c2ccc(N3C[C@H](CNS(=O)(=O)c4ccc(C(F)(F)F)cc4)OC3=O)cc2F)CC1 |  |  | 10 (≈ 16.6 µM) |  | 20 (≈ 33.2 µM) | 8 (≈ 13.3 µM) | inactive | 20 (≈ 33.2 µM) | 10 (≈ 16.6 µM) |  | inactive | inactive |  | 10 (≈ 16.6 µM) |  |  | 
OC(Cn1cncn1)(Cn1cncn1)c1ccc(F)cc1F [FLUCONAZOLE] |  |  |  |  |  |  |  | 1 (≈ 3.27 µM) |  |  |  |  |  |  | 20 |  | 
O=C1O[C@@H](CNS(=O)(=O)c2ccc(C(F)(F)F)cc2)CN1c1ccc(N2CCNCC2)c(F)c1 | 16 | 16 | 6 (≈ 11.9 µM) | 15 | 8 (≈ 15.9 µM) | 8 (≈ 15.9 µM) | inactive | 10 (≈ 19.9 µM) | 8 (≈ 15.9 µM) | 13 |  | inactive | 17 | 6 (≈ 11.9 µM) | 15 |  | 
O=C1O[C@@H](CNS(=O)(=O)c2ccc(C(F)(F)F)cc2)CN1c1ccc(N2CCOCC2)c(F)c1 |  |  | 10 (≈ 19.9 µM) |  | 8 (≈ 15.9 µM) | 8 (≈ 15.9 µM) | inactive | 20 (≈ 39.7 µM) | 8 (≈ 15.9 µM) |  | inactive | inactive |  | 10 (≈ 19.9 µM) |  |  | 
O=C1O[C@@H](CNS(=O)(=O)c2ccc(F)c(Cl)c2)CN1c1ccc(N2CCOCC2)c(F)c1 |  |  | 6 (≈ 12.3 µM) |  | 6 (≈ 12.3 µM) | 6 (≈ 12.3 µM) | inactive | 6 (≈ 12.3 µM) |  |  | inactive | inactive |  | 6 (≈ 12.3 µM) |  | inactive | 
CC(=O)c1ccc(S(=O)(=O)NC[C@H]2CN(c3ccc(N4CCOCC4)c(F)c3)C(=O)O2)cc1 |  |  | 6 (≈ 12.6 µM) |  | 6 (≈ 12.6 µM) | 6 (≈ 12.6 µM) | inactive | 6 (≈ 12.6 µM) |  |  | inactive | inactive |  | 6 (≈ 12.6 µM) |  | inactive | 
O=C1O[C@@H](CNS(=O)(=O)c2ccc(Oc3ccccc3)cc2)CN1c1ccc(N2CCOCC2)c(F)c1 |  |  | 4 (≈ 7.58 µM) |  | 8 (≈ 15.2 µM) | 8 (≈ 15.2 µM) | inactive | 6 (≈ 11.4 µM) |  |  | inactive | inactive |  | 4 (≈ 7.58 µM) |  | inactive | 
CC(=O)c1ccc(S(=O)(=O)NC[C@H]2CN(c3ccc(N4CCSCC4)c(F)c3)C(=O)O2)cc1 |  |  | 8 (≈ 16.2 µM) |  |  | 10 (≈ 20.3 µM) | inactive | 20 (≈ 40.5 µM) |  |  | inactive | inactive |  | 8 (≈ 16.2 µM) |  | inactive | inactive
CC(=O)Nc1nc(C)c(S(=O)(=O)NC[C@H]2CN(c3ccc(N4CCSCC4)c(F)c3)C(=O)O2)s1 |  |  | 8 (≈ 15.1 µM) |  |  | 10 (≈ 18.9 µM) | inactive | 8 (≈ 15.1 µM) | 8 (≈ 15.1 µM) |  |  | inactive |  | 8 (≈ 15.1 µM) |  |  | inactive
O=C1O[C@@H](CNS(=O)(=O)c2cccc3cccnc23)CN1c1ccc(N2CCSCC2)c(F)c1 |  |  | 6 (≈ 11.9 µM) |  |  | 8 (≈ 15.9 µM) | inactive | 8 (≈ 15.9 µM) | 8 (≈ 15.9 µM) |  | inactive | inactive |  | 6 (≈ 11.9 µM) |  |  | inactive
O=C1O[C@@H](CNS(=O)(=O)c2ccc(F)c(Cl)c2)CN1c1ccc(N2CCSCC2)c(F)c1 |  |  | 8 (≈ 15.9 µM) |  |  | 10 (≈ 19.8 µM) | inactive | 20 (≈ 39.7 µM) |  |  | inactive | inactive |  | 8 (≈ 15.9 µM) |  | inactive | inactive

— ChEMBL document CHEMBL2331333, “Synthesis, biological evaluation of new oxazolidino-sulfonamides as potential antimicrobial agents” (2013)
